Source: ChEMBL document CHEMBL4765370, “Design, synthesis, and biological evaluation of aryl piperazines with potential as antidiabetic agents via the stimulation of glucose uptake and inhibition of NADH:ubiquinone oxidoreductase” (Eur J Med Chem, 2020)

Legend:
[1] = test system: C2C12; assay: Induction of glucose uptake in mouse C2C12 cells assessed as [3H]2-deoxyglucose uptake preincubated for 16 hrs followed by followed by [3H]2-deoxyglucose addition and measured after 10 mins by liquid scintillation counting method; type: functional
Method in brief: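 C2C12 mouse myoblasts were grown in high-glucose DMEM with 10% FBS. At 80% confluence they were differentiated into myotubes with 2% horse serum. Myotubes were exposed to compound (10 µM) for 16 h in medium with 0.1% horse serum, then washed with KRB pH 7.4 and given 1 µCi/mL [3H]-2-deoxyglucose for 10 min at 37 °C. After ice-cold washes and 0.1% SDS lysis, scintillation counts were normalised to BCA protein. Results are fold change vs DMSO, mean ± SEM, one-way ANOVA.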

[2] = Inhibition of NADH:ubiquinone oxidoreductase in rat liver mitochondria incubated for 3 mins
[3] = Apparent permeability in MDCK-MDR1 cells at 10 uM after 30 mins by LC-MS/MS analysis; type: ADME, cell-based, Canis lupus familiaris; conditions: dog
Method in brief: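 Test article was taken from a 10 mM DMSO stock and diluted in DMEM to a final 10 µM donor solution, with 10 µM propranolol as internal standard. It was applied to hMDR1-MDCK monolayers on filters. Transfer to the receiver compartment was measured over 30 min in both directions, apical-to-basolateral and basolateral-to-apical. Quantification was by LC-MS/MS, n = 3.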

Row | IC50 [2] | Papp at 0.5 h, 10 µM [3] | SMILES | fold change (FC) [1]
1 | 92 µM | – | O=C(CCCc1cccs1)Nc1ccc(C(F)(F)F)cc1 | 1.11
2 | – | – | COC(=O)CCCCCCCC(=O)N1CCN(c2ccc(C(F)(F)F)cc2)CC1 | 1.08
3 | – | – | O=C(CCC(=O)N1CCN(c2ccc(C(F)(F)F)cn2)CC1)c1cccs1 | 1.22
4 | – | 218 nm/s | CC(C)NCC(O)COc1cccc2ccccc12 (centres undefined) [PROPRANOLOL] | –
5 | – | – | CCCCC(=O)N1CCN(c2ccc(C(F)(F)F)cc2)CC1 | 1.28
6 | – | – | O=C(c1cccs1)N1CCN(c2ccc(C(F)(F)F)cc2)CC1 | 0.93
7 | – | – | CC(=O)N1CCN(c2ccc(C(F)(F)F)cc2)CC1 | 1.43
8 | 161 µM | – | CN1CCN(C(=O)CCCc2cccs2)CC1 | 0.84
9 | – | – | O=C(CCCc1cccs1)N1CCN(c2ncc(C(F)(F)F)cc2Cl)CC1 | 1.13
10 | – | – | FC(F)(F)c1ccc(N2CCN(CCCCc3cccs3)CC2)cc1 | 1.36
11 | – | – | O=C(CCc1cccs1)N1CCN(c2ccc(C(F)(F)F)cc2)CC1 | 1.09
12 | – | – | COCCNC(=O)CCCCCCCC(=O)N1CCN(c2ccc(C(F)(F)F)cc2)CC1 | 2.35
13 | – | – | FC(F)(F)c1cnc(N2CCNCC2)c(Cl)c1 | 1.16
14 | – | – | O=C(CCCc1cn[nH]c1)N1CCN(c2ccc(C(F)(F)F)cc2)CC1 | 1.35
15 | 14 µM | – | O=C(CCSc1cccs1)N1CCN(c2ccc(C(F)(F)F)cc2)CC1 | 2.14
16 | – | – | O=C(CCC(=O)N1CCC(c2ccc(C(F)(F)F)cc2)CC1)c1cccs1 | 1.31
17 | – | – | CCCCCCCC(=O)N1CCN(c2ccc(C(F)(F)F)cc2)CC1 | 1.38
18 | – | – | O=C(CCCc1cccs1)N1CCN(c2ccccc2C(F)(F)F)CC1 | 0.85
19 | – | – | O=C(CCCc1cccs1)N1CCN(c2ccc(C(F)(F)F)cc2Br)CC1 | 1.02
20 | – | – | COC(=O)CCCc1cccs1 | 1.09
21 | – | – | O=C(CCCc1cccs1)N1CCN(c2ccc(C(F)(F)F)cn2)CC1 | 1
22 | – | – | O=C(CCCc1cccs1)N1CCN(c2ccc(F)cc2)CC1 | 1.16

Row | IC50 [2] | Papp at 0.5 h, 10 µM [3] | SMILES | fold change (FC) [1]
23 | – | – | Cc1ccc(N2CCN(C(=O)CCCc3cccs3)CC2)cc1 | 1
24 | – | – | O=C(CCc1ccco1)N1CCN(c2ccc(C(F)(F)F)cc2)CC1 | 1.11
25 | – | – | O=C(CCCc1cccs1)N1CCN(c2cc(C(F)(F)F)cc(C(F)(F)F)c2)CC1 | 1.42
26 | 15 µM | – | O=C(CCCc1cccs1)N1CCC(c2ccc(C(F)(F)F)cc2)CC1 | 2.14
27 | – | – | O=C(CCCc1cccs1)N1CCN(C2CCCCC2)CC1 | 1.29
28 | – | – | O=C(CCC(=O)N1CCN(c2ncc(C(F)(F)F)cc2Cl)CC1)c1cccs1 | 1.26
29 | – | – | O=C(Cc1cccs1)N1CCN(c2ccc(C(F)(F)F)cc2)CC1 | 1.33
30 | 60 µM | – | O=C(CCCCc1cccs1)N1CCN(c2ccc(C(F)(F)F)cc2)CC1 | 1.78
31 | – | – | O=C(CCCc1cccs1)N1CCC(c2ccccc2)CC1 | 1.25
32 | – | – | Nc1ccc(N2CCN(C(=O)CCCc3cccs3)CC2)cc1 | 1.32
33 | – | – | O=C(O)CCCCCCCC(=O)N1CCN(c2ccc(C(F)(F)F)cc2)CC1 | 1.38
34 | – | – | O=C(CCCCCc1cccs1)N1CCN(c2ccc(C(F)(F)F)cc2)CC1 | 1.33
35 | 46 µM | – | O=C(CCCc1cccs1)N1CCN(c2ccc(C(F)(F)F)cc2Cl)CC1 | 1.58
36 | – | – | O=C(CCC(=O)N1CCN(c2ccc(C(F)(F)F)cc2)CC1)c1cccs1 | 1.19
37 | 6 µM | – | O=C(CCCCc1ccccc1)N1CCN(c2ccc(C(F)(F)F)cc2)CC1 | 1.95
38 | – | – | O=C(CCSc1cccs1)N1CCN(c2ncc(C(F)(F)F)cc2Cl)CC1 | 1.31
39 | – | – | O=C(CCCc1cccs1)NNc1ccc(C(F)(F)F)cc1 | 1.24
40 | – | – | O=C(O)CCCc1cccs1 | 1.16
41 | 17 µM | – | O=C(CCCc1cccs1)N1CCN(c2ccc([N+](=O)[O-])cc2)CC1 | 1.06
42 | – | – | O=C(CCCc1cccs1)N1CCN(c2ccc(C(F)(F)F)c(Cl)n2)CC1 | 1.22
43 | 133 µM | – | O=C(CCCc1cccs1)N1CCN(c2ccccc2)CC1 | 0.96

Row | SMILES | IC50 [2] | Papp at 0.5 h, 10 µM [3] | fold change (FC) [1]
44 | CN1CCN(c2ncc(C(F)(F)F)cc2Cl)CC1 | 67 µM | – | 0.92
